Laboratory results: ChEMBL document CHEMBL2375313, “Synthesis, in vitro antitumor evaluation and DNA-binding study of novel tetrahydroquinolines and some derived tricyclic and tetracyclic ring systems” (Eur J Med Chem, 2013)

Legend:
Type in all cases: functional
[1] = test system: HOP-92; test: Cytotoxicity against human HOP92 cells assessed as growth inhibition at 10 uM after 48 hrs by sulphorhodamine B assay; settings: HOP-92, 48 h, read-out: GI
Summary of the method: (§1)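 NCI-60 one-dose screen per the NCI Drug Evaluation Branch protocol. Cells given a single 10 µM concentration with 48 h continuous exposure. Growth estimated by sulphorhodamine B protein assay. Result expressed as percentage growth inhibition relative to untreated growth.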

[2] = test system: NCI-H23; test: Cytotoxicity against human NCI-H23 cells assessed as growth inhibition at 10 uM after 48 hrs by sulphorhodamine B assay; settings: NCI-H23, 48 h, read-out: GI; summary of the method: as §1
[3] = Cytotoxicity against human EKVX cells assessed as growth inhibition at 10 uM after 48 hrs by sulphorhodamine B assay; settings: read-out: GI; summary of the method: as §1
[4] = test system: A549; test: Cytotoxicity against human A549 cells assessed as growth inhibition at 10 uM after 48 hrs by sulphorhodamine B assay; settings: A549, 48 h, read-out: GI; summary of the method: as §1
[5] = test system: NCI/ADR-RES; test: Cytotoxicity against human NCI/ADR-RES cells assessed as growth inhibition at 10 uM after 48 hrs by sulphorhodamine B assay; settings: read-out: GI; summary of the method: as §1
[6] = test system: SNB-75; test: Cytotoxicity against human SNB75 cells assessed as growth inhibition at 10 uM after 48 hrs by sulphorhodamine B assay; settings: SNB-75, 48 h, read-out: GI; summary of the method: as §1
[7] = test system: U-251; test: Cytotoxicity against human U251 cells assessed as growth inhibition at 10 uM after 48 hrs by sulphorhodamine B assay; settings: U-251, 48 h, read-out: GI; summary of the method: as §1
[8] = test system: SNB-19; test: Cytotoxicity against human SNB19 cells assessed as growth inhibition at 10 uM after 48 hrs by sulphorhodamine B assay; settings: SNB-19, 48 h, read-out: GI; summary of the method: as §1
[9] = test system: SF-295; test: Cytotoxicity against human SF295 cells assessed as growth inhibition at 10 uM after 48 hrs by sulphorhodamine B assay; settings: SF-295, 48 h, read-out: GI; summary of the method: as §1
[10] = test system: DU-145; test: Cytotoxicity against human DU145 cells assessed as growth inhibition at 10 uM after 48 hrs by sulphorhodamine B assay; settings: DU-145, 48 h, read-out: GI; summary of the method: as §1
[11] = test system: SF-268; test: Cytotoxicity against human SF268 cells assessed as growth inhibition at 10 uM after 48 hrs by sulphorhodamine B assay; settings: SF-268, 48 h, read-out: GI; summary of the method: as §1
[12] = test system: PC-3; test: Cytotoxicity against human PC3 cells assessed as growth inhibition at 10 uM after 48 hrs by sulphorhodamine B assay; settings: PC-3, 48 h, read-out: GI; summary of the method: as §1
[13] = test system: UACC-62; test: Cytotoxicity against human UACC62 cells assessed as growth inhibition at 10 uM after 48 hrs by sulphorhodamine B assay; settings: UACC-62, 48 h, read-out: GI; summary of the method: as §1
[14] = test system: SK-MEL-2; test: Cytotoxicity against human SK-MEL-2 cells assessed as growth inhibition at 10 uM after 48 hrs by sulphorhodamine B assay; settings: SK-MEL-2, 48 h, read-out: GI; summary of the method: as §1
[15] = test system: SK-MEL-5; test: Cytotoxicity against human SK-MEL-5 cells assessed as growth inhibition at 10 uM after 48 hrs by sulphorhodamine B assay; settings: SK-MEL-5, 48 h, read-out: GI; summary of the method: as §1
[16] = test system: M14; test: Cytotoxicity against human M14 cells assessed as growth inhibition at 10 uM after 48 hrs by sulphorhodamine B assay; settings: M14, 48 h, read-out: GI; summary of the method: as §1
[17] = test system: LOX IMVI; test: Cytotoxicity against human LOXIMVI cells assessed as growth inhibition at 10 uM after 48 hrs by sulphorhodamine B assay; settings: read-out: GI; summary of the method: as §1
[18] = test system: UO-31; test: Cytotoxicity against human UO31 cells assessed as growth inhibition at 10 uM after 48 hrs by sulphorhodamine B assay; settings: UO-31, 48 h, read-out: GI; summary of the method: as §1
[19] = test system: CAKI-1; test: Cytotoxicity against human Caki1 cells assessed as growth inhibition at 10 uM after 48 hrs by sulphorhodamine B assay; settings: CAKI-1, 48 h, read-out: GI; summary of the method: as §1
[20] = test system: RXF 393; test: Cytotoxicity against human RXF393 cells assessed as growth inhibition at 10 uM after 48 hrs by sulphorhodamine B assay; settings: RXF 393, 48 h, read-out: GI; summary of the method: as §1
[21] = test system: ACHN; test: Cytotoxicity against human ACHN cells assessed as growth inhibition at 10 uM after 48 hrs by sulphorhodamine B assay; settings: read-out: GI; summary of the method: as §1
[22] = test system: SR; test: Cytotoxicity against human SR cells assessed as growth inhibition at 10 uM after 48 hrs by sulphorhodamine B assay; settings: read-out: GI; summary of the method: as §1
[23] = test system: A498; test: Cytotoxicity against human A498 cells assessed as growth inhibition at 10 uM after 48 hrs by sulphorhodamine B assay; settings: A498, 48 h, read-out: GI; summary of the method: as §1
[24] = test system: RPMI-8226; test: Cytotoxicity against human RPMI8226 cells assessed as growth inhibition at 10 uM after 48 hrs by sulphorhodamine B assay; settings: RPMI-8226, 48 h, read-out: GI; summary of the method: as §1
[25] = test system: MOLT-4; test: Cytotoxicity against human MOLT4 cells assessed as growth inhibition at 10 uM after 48 hrs by sulphorhodamine B assay; settings: MOLT-4, 48 h, read-out: GI; summary of the method: as §1
[26] = test system: K562; test: Cytotoxicity against human K562 cells assessed as growth inhibition at 10 uM after 48 hrs by sulphorhodamine B assay; settings: K562, 48 h, read-out: GI; summary of the method: as §1
[27] = test system: HL-60(TB); test: Cytotoxicity against human HL-60(TB) cells assessed as growth inhibition at 10 uM after 48 hrs by sulphorhodamine B assay; settings: HL-60, 48 h, read-out: GI
Summary of the method: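 NCI-60 one-dose primary screen run to the Drug Evaluation Branch protocol. Cells are exposed to a single 10 µM concentration for 48 h continuously, and growth is read by SRB protein assay. Data are reported as percent growth of treated cells, expressed as % growth inhibition.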

[28] = test system: SK-OV-3; test: Cytotoxicity against human SKOV3 cells assessed as growth inhibition at 10 uM after 48 hrs by sulphorhodamine B assay; settings: SK-OV-3, 48 h, read-out: GI; summary of the method: as §1
[29] = test system: CCRF-CEM; test: Cytotoxicity against human CCRF-CEM cells assessed as growth inhibition at 10 uM after 48 hrs by sulphorhodamine B assay; settings: read-out: GI; summary of the method: as §1
[30] = test system: OVCAR-5; test: Cytotoxicity against human OVCAR5 cells assessed as growth inhibition at 10 uM after 48 hrs by sulphorhodamine B assay; settings: OVCAR-5, 48 h, read-out: GI; summary of the method: as §1
[31] = test system: OVCAR-4; test: Cytotoxicity against human OVCAR4 cells assessed as growth inhibition at 10 uM after 48 hrs by sulphorhodamine B assay; settings: OVCAR-4, 48 h, read-out: GI; summary of the method: as §1
[32] = test system: IGROV-1; test: Cytotoxicity against human IGROV1 cells assessed as growth inhibition at 10 uM after 48 hrs by sulphorhodamine B assay; settings: IGROV-1, 48 h, read-out: GI; summary of the method: as §1
[33] = test system: T47D; test: Cytotoxicity against human T47D cells assessed as growth inhibition at 10 uM after 48 hrs by sulphorhodamine B assay; settings: read-out: GI; summary of the method: as §1
[34] = test system: Hs-578T; test: Cytotoxicity against human Hs578T cells assessed as growth inhibition at 10 uM after 48 hrs by sulphorhodamine B assay; settings: read-out: GI; summary of the method: as §1
[35] = test system: NCI-H522; test: Cytotoxicity against human NCI-H522 cells assessed as growth inhibition at 10 uM after 48 hrs by sulphorhodamine B assay; settings: NCI-H522, 48 h, read-out: GI; summary of the method: as §1
[36] = test system: HT-29; test: Cytotoxicity against human HT-29 cells assessed as growth inhibition at 10 uM after 48 hrs by sulphorhodamine B assay; settings: HT-29, 48 h, read-out: GI; summary of the method: as §1
[37] = test system: MCF7; test: Cytotoxicity against human MCF7 cells assessed as growth inhibition at 10 uM after 48 hrs by sulphorhodamine B assay; settings: MCF7, 48 h, read-out: GI; summary of the method: as §1
[38] = test system: MDA-MB-435; test: Cytotoxicity against human MDA-MB-435 cells assessed as growth inhibition at 10 uM after 48 hrs by sulphorhodamine B assay; settings: MDA-MB-435, 48 h, read-out: GI; summary of the method: as §1
[39] = test system: HCT-15; test: Cytotoxicity against human HCT15 cells assessed as growth inhibition at 10 uM after 48 hrs by sulphorhodamine B assay; settings: HCT-15, 48 h, read-out: GI; summary of the method: as §1
[40] = test system: MDA-MB-468; test: Cytotoxicity against human MDA-MB-468 cells assessed as growth inhibition at 10 uM after 48 hrs by sulphorhodamine B assay; settings: MDA-MB-468, 48 h, read-out: GI; summary of the method: as §1
[41] = test system: HCT-116; test: Cytotoxicity against human HCT116 cells assessed as growth inhibition at 10 uM after 48 hrs by sulphorhodamine B assay; settings: HCT-116, 48 h, read-out: GI; summary of the method: as §1

**Q.** What does the source list for CC1CCCc2c1nc1[nH]c(=O)nc(N)c1c2-c1ccc(Cl)cc1 (stereo unspecified)?
**A.** inhibition of growth at 10 µM [1]: 27.7%; inhibition of growth at 10 µM [2]: 10%; inhibition of growth at 10 µM [3]: < 10%; inhibition of growth at 10 µM [4]: 11.5%; inhibition of growth at 10 µM [5]: < 10%; inhibition of growth at 10 µM [6]: 11%; inhibition of growth at 10 µM [7]: 10.2%; inhibition of growth at 10 µM [8]: 16.6%; inhibition of growth at 10 µM [9]: < 10%; inhibition of growth at 10 µM [10]: 14%; inhibition of growth at 10 µM [11]: < 10%; inhibition of growth at 10 µM [12]: 12.7%; inhibition of growth at 10 µM [13]: 25.4%; inhibition of growth at 10 µM [14]: < 10%; inhibition of growth at 10 µM [15]: < 10%; inhibition of growth at 10 µM [16]: < 10%; inhibition of growth at 10 µM [17]: < 10%; inhibition of growth at 10 µM [18]: 10%; inhibition of growth at 10 µM [19]: < 10%; inhibition of growth at 10 µM [20]: < 10%; inhibition of growth at 10 µM [21]: < 10%; inhibition of growth at 10 µM [22]: < 10%; inhibition of growth at 10 µM [23]: < 10%; inhibition of growth at 10 µM [24]: 23%; inhibition of growth at 10 µM [25]: < 10%; inhibition of growth at 10 µM [26]: 36.4%; inhibition of growth at 10 µM [27]: 24.6%; inhibition of growth at 10 µM [28]: < 10%; inhibition of growth at 10 µM [29]: < 10%; inhibition of growth at 10 µM [30]: < 10%; inhibition of growth at 10 µM [31]: 13.6%; inhibition of growth at 10 µM [32]: < 10%; inhibition of growth at 10 µM [33]: 29.5%; inhibition of growth at 10 µM [34]: 19.4%; inhibition of growth at 10 µM [35]: 12.9%; inhibition of growth at 10 µM [36]: < 10%; inhibition of growth at 10 µM [37]: < 10%; inhibition of growth at 10 µM [38]: < 10%; inhibition of growth at 10 µM [39]: 10%; inhibition of growth at 10 µM [40]: 10%; inhibition of growth at 10 µM [41]: 14%
